ChEMBL document CHEMBL1157732, “Piperazinyl pyrimidine derivatives as potent gamma-secretase modulators” (Bioorg Med Chem Lett, 2010)

Columns and labels:
[1] = Activity at gamma-secretase expressed in human SH-SY5Y cells assessed as inhibition of amyloid beta 42 production by electrochemiluminescence assay; type: cell-based
How it was run: (§1)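 SH-SY5Y cells stably overexpressing the β-APP C-terminal fragment SPA4CT; Aβ40 and Aβ42 peptides secreted into the medium quantified by electrochemiluminescent detection; IC50 values derived from these measurements.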

[2] = target: Gamma-secretase (Homo sapiens) (UniProt Q96BI3+Q9NZ42+Q8WW43+P49768+Q92542+P49810); assay: Selectivity ratio, IC50 for human gamma-secretase-mediated NotchdeltaE cleavage to IC50 for gamma-secretase-mediated amyloid beta 42 production; type: protein-complex assay
[3] = Activity at gamma-secretase expressed in human SH-SY5Y cells assessed as inhibition of amyloid beta 40 production by electrochemiluminescence assay; type: cell-based; how it was run: as §1
[4] = target: Gamma-secretase; assay: Inhibition of gamma-secretase-mediated NotchdeltaE cleavage in human HeLa cells by luciferase assay; type: cell-based

Row | Structure (SMILES) | IC50 [1] | Ratio IC50 [2] | IC50 [3] | IC50 [4]
1 | COc1ccc(N2CCN(c3nc(Nc4cc(C(C)(C)C)ccc4C)cc(OCCC(C)(C)O)n3)CC2(C)C)cc1 | 216 nM | > 230 | 5450 nM | > 50000 nM
2 | CCOc1cc(C)c(Nc2ccnc(N3CCN(c4ccc(OC)cc4)C(C)(C)C3)n2)cc1C(C)C | 35.6 nM |  | 737 nM | 
3 | COc1ccc(N2CCN(c3nc(Nc4cc(C(C)(C)C)ccc4C)cc(N(C)CCN(C)C)n3)CC2(C)C)cc1 | 213 nM |  | 1970 nM | 
4 | COc1ccc(N2CCN(c3nccc(Nc4cc(C)ccc4C)n3)CC2(C)C)cc1 | 1000 nM |  | 4580 nM | 
5 | COc1ccc(N2CCN(c3nc(CC(=O)O)cc(Nc4cc(C(C)(C)C)ccc4C)n3)CC2(C)C)cc1 | 572 nM |  | 6410 nM | 
6 | COc1ccc(N2CCN(c3nc(Nc4cc(C(C)(C)C)ccc4C)cc(OCCN(C)C)n3)CC2(C)C)cc1 | 108 nM | 270 | 1590 nM | 28800 nM
7 | COc1ccc(N2CCN(c3nc(Nc4cc(C(C)(C)C)ccc4C)cc(OC)n3)CC2(C)C)cc1 | 262 nM | > 190 | 5680 nM | > 50000 nM
8 | COC(=O)c1cc(Nc2cc(C(C)(C)C)ccc2C)nc(N2CCN(c3ccc(OC)cc3)C(C)(C)C2)n1 | 85 nM |  | 2290 nM | 
9 | CCN(CC)c1cc(C)c(Nc2ccnc(N3CCN(c4ccc(OC)cc4)C(C)(C)C3)n2)cc1C | 169 nM |  | 2950 nM | 
10 | COc1ccc(N2CCN(c3nccc(Nc4cc(-c5ccccc5)ccc4C)n3)CC2(C)C)cc1 | 410 nM |  | 2280 nM | 
11 | COc1ccc(N2CCN(c3nc(CO)cc(Nc4cc(C(C)(C)C)ccc4C)n3)CC2(C)C)cc1 | 34 nM | 180 | 823 nM | 6140 nM
12 | COc1ccc(N2CCN(c3nc(Nc4cc(C(C)(C)C)ccc4C)cc(C(=O)NCC4CCCO4)n3)CC2(C)C)cc1 (stereo not given) | 194 nM | > 250 | 8120 nM | > 50000 nM
13 | COc1ccc(N2CCN(c3nc(Nc4cc(C(C)(C)C)ccc4C)cc(S(C)(=O)=O)n3)CC2(C)C)cc1 | 400 nM |  | 5780 nM | 
14 | CNC(=O)c1cc(Nc2cc(C(C)(C)C)ccc2C)nc(N2CCN(c3ccc(OC)cc3)C(C)(C)C2)n1 | 307 nM |  | 2980 nM | 
15 | COc1ccc(N2CCN(c3nc(N)cc(Nc4cc(C(C)(C)C)ccc4C)n3)CC2(C)C)cc1 | 88 nM | 390 | 830 nM | 34400 nM
16 | COc1ccc(N2CCN(c3nc(Nc4cc(C(C)(C)C)ccc4C)cc(C(=O)NCCN(C)C)n3)CC2(C)C)cc1 | 112 nM |  | 1710 nM | 
17 | COc1ccc(N2CCN(c3nc(Nc4cc(C(C)(C)C)ccc4C)cc(C(=O)O)n3)CC2(C)C)cc1 | 234 nM |  | 1930 nM | 
18 | COc1ccc(N2CCN(c3nc(CS(C)(=O)=O)cc(Nc4cc(C(C)(C)C)ccc4C)n3)CC2(C)C)cc1 | 348 nM |  | 6460 nM | 
19 | CCOc1cc(C)c(Nc2ccnc(N3CCN(c4ccc(OC)cc4)C(C)(C)C3)n2)cc1C | 534 nM |  | 6300 nM | 
20 | CCOc1ccc(Nc2ccnc(N3CCN(c4ccc(OC)cc4)C(C)(C)C3)n2)c(C)c1 | 3440 nM |  | 10000 nM | 
21 | COc1ccc(N2CCN(c3nccc(Nc4cc(C(C)(C)C)ccc4C)n3)CC2(C)C)cc1 | 255 nM |  | 5560 nM | 
22 | CCN(CC)c1cc(C)c(Nc2ccnc(N3CCN(c4ccc(OC)cc4)CC3)n2)cc1C | 1910 nM |  | 3740 nM | 
23 | COc1ccc(N2CCN(c3nc(Nc4cc(C(C)(C)C)ccc4C)cc(OCCN4CCOCC4)n3)CC2(C)C)cc1 | 263 nM | > 190 | 6150 nM | > 50000 nM
24 | COc1ccc(N2CCN(c3nccc(Nc4cc(C(C)(C)C)ccc4Cl)n3)CC2(C)C)cc1 | 695 nM |  | 1000 nM | 
25 | COc1ccc(N2CCN(c3nccc(Nc4cc(C(C)(C)C)nn4CC(F)(F)F)n3)CC2(C)C)cc1 | 272 nM |  | 5090 nM | 
26 | COc1ccc(N2CCN(c3nc(Nc4cc(C(C)(C)C)ccc4C)cc(OCCC4CCCN4C)n3)CC2(C)C)cc1 (stereo not given) | 235 nM | > 210 | 5600 nM | > 50000 nM
27 | COc1ccc(N2CCN(c3nccc(Nc4cc(C(C)(C)C)nn4C)n3)CC2(C)C)cc1 | 150 nM |  | 1940 nM | 
